The record followed here is ChEMBL document CHEMBL1127633, “Cyclic beta-casomorphin analogues with mixed mu agonist/delta antagonist properties: synthesis, pharmacological characterization, and conformational aspects” (J Med Chem, 1994).

In general, IC50 refers to the concentration that gives 50% inhibition. A higher IC50 goes with a need for much substance. What is called Ki is the equilibrium dissociation constant of an inhibitor or competing ligand from its target.

The species entered for one test is Mus musculus. The test can be described thus: In vitro inhibition of electrically evoked contractions of the mouse vas deferens (MVD). The format is functional. In a few lines:
(§1)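 Electrically evoked contractions of isolated tissue preparations. Each preparation had its own log dose-response curve with [Leu5]enkephalin as standard. Test IC50 values were normalized to that standard. Mean of three to six determinations ± SEM. Partial agonists are reported as % maximal inhibition of contraction at high concentrations.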

The species entered for the next test is Cavia porcellus. The test can be described thus: In vitro inhibition of electrically evoked contractions of the guinea pig ileum (GPI). The format is functional. In a few lines: as §1
The target of another test is Mu-type opioid receptor (Rattus norvegicus, UniProt P33535). The test can be described thus: Binding affinity for mu opioid receptors by displacement of [3H]-DAMGO from rat brain membrane binding site. A general note: In a radioligand displacement assay an active substance lowers the binding of a labelled ligand.
Mu-type opioid receptor, sequence (P33535 whole entry): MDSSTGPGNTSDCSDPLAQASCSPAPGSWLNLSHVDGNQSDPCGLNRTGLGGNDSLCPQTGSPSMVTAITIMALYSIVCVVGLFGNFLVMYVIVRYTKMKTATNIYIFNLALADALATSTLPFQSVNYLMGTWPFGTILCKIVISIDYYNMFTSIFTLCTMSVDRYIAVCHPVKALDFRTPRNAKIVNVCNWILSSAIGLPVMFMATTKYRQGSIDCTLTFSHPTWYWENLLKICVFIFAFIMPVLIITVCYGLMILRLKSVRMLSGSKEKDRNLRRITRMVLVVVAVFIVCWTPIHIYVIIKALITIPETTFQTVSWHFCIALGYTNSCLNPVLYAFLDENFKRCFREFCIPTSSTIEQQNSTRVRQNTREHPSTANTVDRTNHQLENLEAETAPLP
The target of test [1] is Delta-type opioid receptor (Rattus norvegicus, UniProt P33533). Kind of test: Binding affinity for delta opioid receptors was determined by displacement of [3H]DSLET from rat brain membrane binding site. In short, it runs like this:
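Rat brain membranes incubated 2 h at 0 °C with 0.78 nM [3H]DSLET. IC50 read from dose-displacement curves. […] Mean of three to six determinations ± SEM.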

The structures appear in SMILES notation. Residues, ends and D or L forms follow the SMILES beside them.

Delta-type opioid receptor, sequence (P33533 whole entry): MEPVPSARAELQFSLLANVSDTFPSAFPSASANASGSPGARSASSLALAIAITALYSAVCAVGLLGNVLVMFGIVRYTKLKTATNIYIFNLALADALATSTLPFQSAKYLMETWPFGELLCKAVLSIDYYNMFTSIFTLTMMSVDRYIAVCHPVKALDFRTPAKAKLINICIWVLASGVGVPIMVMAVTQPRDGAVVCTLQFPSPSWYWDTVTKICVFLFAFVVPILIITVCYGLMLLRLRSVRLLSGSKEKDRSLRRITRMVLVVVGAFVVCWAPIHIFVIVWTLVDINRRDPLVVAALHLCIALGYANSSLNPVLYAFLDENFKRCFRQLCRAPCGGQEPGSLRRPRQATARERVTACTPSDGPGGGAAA

For the molecule `N[C@@H](Cc1ccc(O)cc1)C(=O)N[C@@H]1CCCNC(=O)CNC(=O)[C@H]2CCCN2C(=O)[C@H](Cc2c[nH]c3ccccc23)NC1=O`, the values for the IC50 in the test listed under Mus musculus and in the test listed under Cavia porcellus were 16.1 nM and 27.5 nM, respectively. Also, the inhibitory constant (Ki) at Mu-type opioid receptor was 2.09 nM; in test [1], 10.3 nM.
Turning to `N[C@@H](Cc1ccc(O)cc1)C(=O)N[C@@H]1CCCNC(=O)CNC(=O)[C@H]2CCCN2C(=O)[C@H](Cc2ccccc2)NC1=O`, the half-inhibitory concentration (IC50) in the test listed under Mus musculus was 4.98 nM; in the test listed under Cavia porcellus, 2.14 nM. Further, the Ki at Mu-type opioid receptor was 0.881 nM; in test [1] it was 13.2 nM.
`N[C@@H](Cc1ccc(O)cc1)C(=O)N[C@@H]1CCCNC(=O)CNC(=O)[C@H]2CCCN2C(=O)[C@H](Cc2ccc3ccccc3c2)NC1=O` had an IC50 in the test filed under Cavia porcellus of 384 nM.
For the molecule `N[C@@H](Cc1ccc(O)cc1)C(=O)N[C@@H]1CCNC(=O)CNC(=O)[C@H]2CCCN2C(=O)[C@H](Cc2ccc3ccccc3c2)NC1=O`, the concentration for half-maximal inhibition (IC50) in the test filed under Mus musculus came to 1000 nM; in the test listed under Cavia porcellus it was 353 nM. Also, the Ki on Mu-type opioid receptor amounted to 6.41 nM; in test [1], 70.8 nM.
The like results for `N[C@@H](Cc1ccc(O)cc1)C(=O)N[C@@H]1CCCNC(=O)CNC(=O)[C@H]2CCCN2C(=O)[C@H](Cc2cccc3ccccc23)NC1=O` were, in that order, 29.9 nM, 14.9 nM, 3.42 nM and 23.6 nM.
As to `N[C@@H](Cc1ccc(O)cc1)C(=O)N[C@@H]1CCCNC(=O)[C@H]2CCCN2C(=O)[C@H](Cc2ccc3ccccc3c2)NC1=O`, the figures for the IC50 in the test filed under Mus musculus and in the test listed under Cavia porcellus were 32.2 nM and 11.8 nM, respectively. Also, the values for the inhibition constant (Ki) (on Mu-type opioid receptor; in test [1]) were 2.74 nM and 28.3 nM, respectively.
Molecule `NC(=O)[C@H](Cc1ccccc1)NC(=O)[C@H](Cc1ccccc1)NC(=O)[C@@H]1Cc2ccccc2CN1C(=O)[C@@H](N)Cc1ccc(O)cc1` (HELM PEPTIDE1{Y.[Tic].F.F.[am]}$$$$V2.0) gave an IC50 in the test filed under Cavia porcellus of 1700 nM.
For the molecule `N[C@@H](Cc1ccc(O)cc1)C(=O)NC1CCCNC(=O)CNC(=O)[C@@H]2CCCN2C(=O)[C@H](Cc2ccccc2)NC1=O` (single isomer, unassigned), the concentration for half-maximal inhibition (IC50) in the test listed under Mus musculus came out at 69.9 nM; in the test filed under Cavia porcellus, 13.4 nM. The Ki on Mu-type opioid receptor turned out to be 3.99 nM; in test [1] it was 1280 nM.
Regarding `N[C@@H](Cc1ccc(O)cc1)C(=O)NC1CCCNC(=O)CNC(=O)[C@@H]2CCCN2C(=O)[C@H](Cc2ccc3ccccc3c2)NC1=O` (single isomer, unassigned), the IC50 in the test filed under Mus musculus worked out at 10000 nM; in the test filed under Cavia porcellus, 1220 nM. Moreover, the figures for the inhibition constant (Ki) (at Mu-type opioid receptor; in test [1]) were 81.3 nM and 2140 nM, respectively.
